We go through four compounds from ChEMBL document CHEMBL1268810, “'Click' assembly of selective inhibitors for MAO-A” (Bioorg Med Chem Lett, 2010).

Assay [1] has as its target T1, Amine oxidase [flavin-containing] B (Homo sapiens, UniProt P27338).
T1 sequence (P27338 whole entry): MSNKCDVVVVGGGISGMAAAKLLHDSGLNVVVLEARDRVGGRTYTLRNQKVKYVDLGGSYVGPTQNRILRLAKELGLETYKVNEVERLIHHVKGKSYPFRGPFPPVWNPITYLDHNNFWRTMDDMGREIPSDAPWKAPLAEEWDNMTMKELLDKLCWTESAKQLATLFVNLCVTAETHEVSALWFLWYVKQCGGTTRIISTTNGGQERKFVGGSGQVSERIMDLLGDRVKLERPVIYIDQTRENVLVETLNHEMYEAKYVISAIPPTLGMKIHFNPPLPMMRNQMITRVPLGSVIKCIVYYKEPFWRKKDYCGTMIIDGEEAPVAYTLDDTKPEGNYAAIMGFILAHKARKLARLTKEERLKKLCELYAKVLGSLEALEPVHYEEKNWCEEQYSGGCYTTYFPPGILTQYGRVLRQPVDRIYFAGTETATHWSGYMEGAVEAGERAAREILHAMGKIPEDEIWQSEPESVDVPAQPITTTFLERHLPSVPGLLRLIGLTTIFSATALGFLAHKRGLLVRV
Nature of the assay: Inhibition of MAOB by spectrofluorimetry.

The target of assay [2] is T2, Amine oxidase [flavin-containing] A (Homo sapiens, UniProt P21397).
T2 sequence (P21397 whole entry): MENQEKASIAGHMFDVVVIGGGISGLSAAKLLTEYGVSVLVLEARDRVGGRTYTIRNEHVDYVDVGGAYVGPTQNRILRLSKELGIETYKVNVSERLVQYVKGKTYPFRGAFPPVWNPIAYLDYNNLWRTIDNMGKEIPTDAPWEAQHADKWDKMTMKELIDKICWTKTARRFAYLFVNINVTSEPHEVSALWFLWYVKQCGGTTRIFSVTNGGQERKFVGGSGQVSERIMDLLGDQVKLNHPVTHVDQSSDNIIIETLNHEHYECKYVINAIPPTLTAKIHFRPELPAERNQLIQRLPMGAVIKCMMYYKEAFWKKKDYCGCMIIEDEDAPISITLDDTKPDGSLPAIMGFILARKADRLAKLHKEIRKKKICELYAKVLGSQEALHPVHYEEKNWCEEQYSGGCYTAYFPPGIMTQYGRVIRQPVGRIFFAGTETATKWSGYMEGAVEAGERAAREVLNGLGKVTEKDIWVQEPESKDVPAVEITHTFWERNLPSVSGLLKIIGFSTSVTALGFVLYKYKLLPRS
In words: Inhibition of MAOA by spectrofluorimetry. Summed up:
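Fluorescence-based microplate assay for MAO-A and MAO-B inhibition, following the group's earlier reported method. Click reaction mixtures, made with CuSO4 and sodium ascorbate in t-BuOH/H2O (1:1) over 24 h, were diluted into 96-well plates from 0 to 100 μM. Fluorescence was read at λex 360 nm and λem 460 nm.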

A short description of assay [3]: Selectivity ratio, ratio of IC50 for MAOB to IC50 for MAOA.

`NCc1cn(-c2cccc(C(=O)O)c2)nn1`: the IC50 (commonly the point on the concentration scale where inhibition reaches its midpoint) in assay [1] worked out at 62.1 µM; in assay [2], 50.7 µM. For the same compound, the Ratio IC50 in assay [3] is 0.95.
In the same order, the values of `NCc1cn(-c2ccc(C(=O)O)cc2)nn1` are 56.9 µM, 19.6 µM and 2.89.
The like results for `NCc1cn(-c2ccccc2)nn1` were, in that order, 511 µM, 0.97 µM and 526.
In the same order, the values of `NCc1cn(-c2ccncc2)nn1` are 116 µM, 0.83 µM and 140.
